We go through 2 compounds from ChEMBL document CHEMBL1148939, “Montacin and cis-montacin, two new cytotoxic monotetrahydrofuran annonaceous acetogenins from Annona montana” (2004).

Values after ≈ are worked out from the molar mass of the structure shown.

Assay [1] deals with KB. Kind of assay: Cytotoxicity against human vincristine-resistant KB cells after 3 days by SRB assay in presence of Ca2+. Type of assay: functional. The conditions noted are these: 72 h, read-out: ED50 (the source's name). The method, boiled down:
(§1)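 This is the 3-day SRB growth assay in RPMI-1640 with 10% FBS and 25 mM HEPES, with CaCl2 added to the bioassay as the Ca2+ source. Trypsinized cells were seeded at 1500-7500 per well with DMSO-diluted compound, then fixed with cold TCA, stained with 0.4% SRB and read at 562 nm. ED50 is the concentration causing 50% growth reduction.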

Assay [2] concerns A549. Kind of assay: Cytotoxicity against human A549 cells after 3 days by SRB assay. The format is functional. The conditions noted are these: A549, 72 h, read-out: ED50 (the source's name). The gist of the method: (§2)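 Cells were grown in RPMI-1640 with 25 mM HEPES, 0.25% NaHCO3, 10% FBS and kanamycin. Freshly trypsinized cells were seeded at 1500-7500 per well with compound from a DMSO-diluted stock and cultured for 3 days. Attached cells were fixed with cold 50% TCA, stained with 0.4% SRB, and the solubilized dye was read at 562 nm. ED50 is the concentration giving 50% growth reduction over 3 days.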
(In general: Sulforhodamine B stains cellular protein and so reports cell mass.)

Assay [3] relates to HCT-8. In words: Cytotoxicity against human HCT8 cells after 3 days by SRB assay. The format is functional. As to conditions: HCT-8, 72 h, read-out: ED50 (the source's name). The method, boiled down:
as §2

Assay [4] relates to HCT-8. In words: Cytotoxicity against human HCT8 cells after 3 days by SRB assay in presence of Ca2+. The format is functional. As to conditions: HCT-8, 72 h, read-out: ED50 (the source's name). The method, boiled down: as §1
Assay [5] deals with 1A9. Kind of assay: Cytotoxicity against human 1A9 cells after 6 days by SRB assay. As to conditions: 1A9, 144 h, read-out: ED50 (the source's name). The format is functional. The gist of the method:
(§3)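 Parent 1A9 ovarian cells or the PTX10 subline (mutated β-tubulin) were grown in RPMI-1640 with 25 mM HEPES, 0.25% NaHCO3, 10% FBS and kanamycin. Freshly trypsinized cells were seeded at 1500-7500 per well with DMSO-diluted compound, cultured for 6 days, and evaluated by SRB staining. Activity was expressed as ED50.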

Assay [6] concerns 1A9/ptx-10. Kind of assay: Cytotoxicity against human 1A9/PTX10 cells after 3 days by SRB assay. The format is functional. As to conditions: 1A9/ptx-10, 72 h, read-out: ED50 (the source's name). The gist of the method:
as §2

In assay [7] the test system is 1A9/ptx-10. Kind of assay: Cytotoxicity against human 1A9/PTX10 cells after 6 days by SRB assay. Type of assay: functional. As to conditions: 1A9/ptx-10, 144 h, read-out: ED50 (the source's name). The gist of the method:
as §3

Assay [8] has as its system PC-3. In words: Cytotoxicity against human PC3 cells after 3 days by SRB assay in presence of Ca2+. Type of assay: functional. The conditions noted are these: PC-3, 72 h, read-out: ED50 (the source's name). The method, boiled down:
as §1

For assay [9], the system named is MCF7. Kind of assay: Cytotoxicity against human MCF7 cells after 3 days by SRB assay. The conditions noted are these: MCF7, 72 h, read-out: ED50 (the source's name). The format is functional. The gist of the method: as §2
Assay [10] deals with A549. Kind of assay: Cytotoxicity against human A549 cells after 3 days by SRB assay in presence of Ca2+. The format is functional. As to conditions: A549, 72 h, read-out: ED50 (the source's name). The method, boiled down:
as §1

For assay [11], the system named is KB. Kind of assay: Cytotoxicity against human vincristine-resistant KB cells after 3 days by SRB assay. The conditions noted are these: 72 h, read-out: ED50 (the source's name). The format is functional. The gist of the method:
as §2

Assay [12] concerns KB. Kind of assay: Cytotoxicity against human KB cells after 3 days by SRB assay in presence of Ca2+. As to conditions: 72 h, read-out: ED50 (the source's name). The format is functional. The method, boiled down:
as §1

Assay [13] deals with MCF7. In words: Cytotoxicity against human MCF7 cells after 3 days by SRB assay in presence of Ca2+. Type of assay: functional. As to conditions: MCF7, 72 h, read-out: ED50 (the source's name). The gist of the method: as §1
The test system of assay [14] is 1A9. In words: Cytotoxicity against human 1A9 cells after 3 days by SRB assay. As to conditions: 1A9, 72 h, read-out: ED50 (the source's name). The format is functional. The gist of the method: as §2
A short description of assay [15]: Cytotoxicity against human U87MG cells after 3 days by SRB assay. Type of assay: functional, U-87MG ATCC. The conditions noted are these: U-87 MG, 72 h, read-out: ED50 (the source's name).
Assay [16] deals with PC-3. In words: Cytotoxicity against human PC3 cells after 3 days by SRB assay. Type of assay: functional. The conditions noted are these: PC-3, 72 h, read-out: ED50 (the source's name). The gist of the method:
as §2

The subject of assay [17] is 1A9/ptx-10. In words: Cytotoxicity against human 1A9/PTX10 cells after 6 days by SRB assay in presence of Ca2+. The format is functional. As to conditions: 1A9/ptx-10, 144 h, read-out: ED50 (the source's name). The gist of the method:
(§4)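 1A9 ovarian cells or the β-tubulin-mutant PTX10 subline were grown in RPMI-1640 with 10% FBS and 25 mM HEPES. CaCl2 was included in the bioassay as the Ca2+ source. Cells were seeded at 1500-7500 per well with DMSO-diluted compound and cultured for 6 days before SRB staining. The read-out was ED50.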

Assay [18] concerns KB. In words: Cytotoxicity against human KB cells after 3 days by SRB assay. The format is functional. The conditions noted are these: 72 h, read-out: ED50 (the source's name). The method, boiled down: as §2
Assay [19] deals with 1A9. In words: Cytotoxicity against human 1A9 cells after 3 days by SRB assay in presence of Ca2+. The format is functional. The conditions noted are these: 1A9, 72 h, read-out: ED50 (the source's name). The method, boiled down:
as §1

Assay [20] can be described thus: Cytotoxicity against human U87MG cells after 3 days by SRB assay in presence of Ca2+. The format is functional, U-87MG ATCC. As to conditions: U-87 MG, 72 h, read-out: ED50 (the source's name).
In assay [21] the test system is 1A9/ptx-10. Kind of assay: Cytotoxicity against human 1A9/PTX10 cells after 3 days by SRB assay in presence of Ca2+. The format is functional. As to conditions: 1A9/ptx-10, 72 h, read-out: ED50 (the source's name). The gist of the method: as §1
In assay [22] the test system is 1A9. In words: Cytotoxicity against human 1A9 cells after 6 days by SRB assay in presence of Ca2+. The conditions noted are these: 1A9, 144 h, read-out: ED50 (the source's name). Type of assay: functional. The method, boiled down:
as §4

Assay [23] deals with SK-MEL-2. Kind of assay: Cytotoxicity against human SK-MEL-2 cells after 3 days by SRB assay in presence of Ca2+. The format is functional. The conditions noted are these: SK-MEL-2, 72 h, read-out: ED50 (the source's name). The gist of the method: as §1
Assay [24] in a line: Cytotoxicity against human CAKI cells after 3 days by SRB assay in presence of Ca2+. Type of assay: functional. As to conditions: 72 h, read-out: ED50 (the source's name). The gist of the method:
as §1

Assay [25] in a line: Cytotoxicity against human CAKI cells after 3 days by SRB assay. The format is functional. As to conditions: 72 h, read-out: ED50 (the source's name). The gist of the method: as §2
Assay [26] has as its system SK-MEL-2. In words: Cytotoxicity against human SK-MEL-2 cells after 3 days by SRB assay. The format is functional. As to conditions: SK-MEL-2, 72 h, read-out: ED50 (the source's name). The gist of the method: as §2

With `CCCCCCC[C@@H](O)[C@H]1CC[C@@H]([C@@H](O)CCCCCCCCCC[C@@H](O)CC(=O)CC[C@@H](O)CC2=C[C@H](C)OC2=O)O1`, the EC50 in the assay on KB [1] was determined as 13.8 µg/mL; in the assay on A549 [2], 6 µg/mL (≈ 9.82 µM); in the assay on HCT-8 [3], 12.9 µg/mL (≈ 21.1 µM); in the assay on HCT-8 [4] it was 11.7 µg/mL; in the assay with 1A9 [5], 0.54 µg/mL (≈ 0.884 µM); with 1A9/ptx-10 [6], 5.9 µg/mL (≈ 9.66 µM). Further, the EC50 in the assay with 1A9/ptx-10 [7] came out at 1.8 µg/mL (≈ 2.95 µM); in the assay with PC-3 [8], 12.1 µg/mL; with MCF7 [9] it was 6.7 µg/mL (≈ 11 µM); in the assay with A549 [10] it was 5.5 µg/mL; in the assay on KB [11], 13.4 µg/mL (≈ 21.9 µM); with KB [12] it was 8.2 µg/mL. For the same compound, the EC50 came to 6.4 µg/mL in the assay on MCF7 [13]; 3.6 µg/mL (≈ 5.89 µM) in the assay on 1A9 [14]; 15 µg/mL (≈ 24.6 µM) in assay [15]; 11.9 µg/mL (≈ 19.5 µM) with PC-3 [16]; 0.11 µg/mL in the assay with 1A9/ptx-10 [17]; 7.7 µg/mL (≈ 12.6 µM) in the assay with KB [18]. In addition, the EC50 with 1A9 [19] is 2 µg/mL; in [20] it was 14.3 µg/mL; with 1A9/ptx-10 [21], 5.3 µg/mL; in the assay on 1A9 [22] it was 0.13 µg/mL.

For the compound `CCCCCCC[C@H](O)[C@@H]1CC[C@@H]([C@@H](O)CCCCCCCCCC[C@H](O)CC(=O)CC[C@@H](O)CC2=C[C@H](C)OC2=O)O1` [MONTACIN], the EC50 in the assay with KB [1] is 13.9 µg/mL; in the assay on A549 [2], 12.9 µg/mL (≈ 21.1 µM); with HCT-8 [3] it was 16.5 µg/mL (≈ 27 µM); in the assay with HCT-8 [4], 12.3 µg/mL; in the assay with 1A9 [5], 6.7 µg/mL (≈ 11 µM); in the assay on 1A9/ptx-10 [6] it was > 10 µg/mL. Besides, the EC50 in the assay with 1A9/ptx-10 [7] was 7.9 µg/mL (≈ 12.9 µM); in the assay with PC-3 [8] it was 14.2 µg/mL; with MCF7 [9], 10 µg/mL (≈ 16.4 µM); in the assay on A549 [10], 7.4 µg/mL; in the assay with KB [11], > 20 µg/mL; in the assay on SK-MEL-2 [23], 13.3 µg/mL. Moreover, the EC50 in [24] is 14.2 µg/mL; with KB [12], 9.1 µg/mL; in assay [25] it was > 20 µg/mL; in the assay on MCF7 [13], 5.5 µg/mL; in the assay on 1A9 [14], > 10 µg/mL; in assay [15] it was > 20 µg/mL. Moreover, the EC50 in the assay with PC-3 [16] was > 20 µg/mL; in the assay on SK-MEL-2 [26], 11.2 µg/mL (≈ 18.3 µM); in the assay with 1A9/ptx-10 [17], 2.8 µg/mL; in the assay with KB [18] it was 16.6 µg/mL (≈ 27.2 µM); in the assay with 1A9 [19], 6.7 µg/mL; in [20], 14.2 µg/mL. Also, the results for the EC50 with 1A9/ptx-10 [21] and with 1A9 [22] were 7.5 µg/mL and 4.5 µg/mL, respectively.
